Usually IC50 stands for the concentration at which inhibition is half-maximal. In general, inhibition refers to the relative decrease from the control value, in per cent. In general, Ki refers to the equilibrium dissociation constant of an inhibitor or competing ligand from its target.

The target of data set [1] is T1, Diacylglycerol kinase alpha (Homo sapiens, UniProt P23743). Nature of the data set: Inhibition of OST-tagged DGKalpha (unknown origin) expressed in MDCK cell homogenates assessed as residual activity at 100 uM using DAG as substrate measured after 5 mins in presence of [gamma-32P]ATP by TLC analysis relative to control. The format is cell-free.
T1 sequence (P23743 whole entry): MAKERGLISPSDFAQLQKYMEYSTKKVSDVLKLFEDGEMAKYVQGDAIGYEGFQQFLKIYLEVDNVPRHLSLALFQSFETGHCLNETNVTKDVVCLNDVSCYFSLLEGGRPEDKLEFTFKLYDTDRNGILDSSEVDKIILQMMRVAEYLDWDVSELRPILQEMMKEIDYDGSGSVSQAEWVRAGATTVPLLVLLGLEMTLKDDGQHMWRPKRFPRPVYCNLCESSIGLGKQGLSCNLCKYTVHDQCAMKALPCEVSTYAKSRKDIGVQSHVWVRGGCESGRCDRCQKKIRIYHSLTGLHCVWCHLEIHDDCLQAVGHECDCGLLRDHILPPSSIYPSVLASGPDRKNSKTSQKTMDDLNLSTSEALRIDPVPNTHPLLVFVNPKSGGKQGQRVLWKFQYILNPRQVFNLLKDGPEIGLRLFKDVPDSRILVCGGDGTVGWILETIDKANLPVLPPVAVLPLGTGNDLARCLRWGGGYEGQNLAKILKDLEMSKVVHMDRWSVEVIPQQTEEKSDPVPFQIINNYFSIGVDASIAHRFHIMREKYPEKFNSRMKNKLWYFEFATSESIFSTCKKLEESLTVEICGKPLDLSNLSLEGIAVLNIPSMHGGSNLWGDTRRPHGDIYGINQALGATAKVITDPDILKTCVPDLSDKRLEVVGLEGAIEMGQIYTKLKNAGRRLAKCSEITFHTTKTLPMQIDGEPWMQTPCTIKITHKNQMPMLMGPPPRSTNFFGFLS
The target in data set [2] is T1, Diacylglycerol kinase alpha. Nature of the data set: Inhibition of OST-tagged DGKalpha (unknown origin) expressed in MDCK cell homogenates using DAG as substrate measured after 5 mins in presence of [gamma-32P]ATP by TLC analysis. The format is cell-free. In a few lines: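 Doxycycline-induced (1 μg/ml, 2 days) MDCK cells expressing OST-DGKα, homogenized in Hepes pH 8 buffer with EDTA, EGTA, vanadate and protease inhibitors. Initial velocity measured 5 min at 27 °C with saturating 1,2-dioleoyl-sn-glycerol and γ32P-ATP plus 25 μM unlabelled ATP and MgCl2. Stopped with HCl, lipids extracted, separated by TLC, radioactive phosphatidic acid quantified by imager. IC50 from 0.1–100 μM, ≥3 experiments, normalized fit.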

Data set [3] addresses Diacylglycerol kinase zeta (Homo sapiens) (UniProt Q13574). Nature of the data set: Inhibition of DGKzeta (unknown origin) expressed in human 293T cells at 100 uM using DAG as substrate measured after 5 mins in presence of [gamma-32P]ATP by TLC analysis. The method in brief: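 293T cells transiently transfected with the DGKζ plasmid or empty vector; homogenates collected 48 h later. Compound at 100 μM. Reaction run 5 min at 27 °C with saturating 1,2-dioleoyl-sn-glycerol, γ32P-ATP plus 25 μM unlabelled ATP, and MgCl2, at pH 8. Stopped with HCl, lipids extracted and separated by TLC, read by phosphorimaging. At least three experiments in triplicate.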

The target of data set [4] is Diacylglycerol kinase alpha (Sus scrofa, UniProt P20192). Nature of the data set: Inhibition of pig FLAG3-tagged DGKalpha expressed in African green monkey COS7 cells using 1,2-dioleoyl-sn-glycerol as substrate measured after 30 mins by ADP-Glo luminescence assay.
Chain of Diacylglycerol kinase alpha (Sus scrofa, UniProt P20192) (P20192 whole entry): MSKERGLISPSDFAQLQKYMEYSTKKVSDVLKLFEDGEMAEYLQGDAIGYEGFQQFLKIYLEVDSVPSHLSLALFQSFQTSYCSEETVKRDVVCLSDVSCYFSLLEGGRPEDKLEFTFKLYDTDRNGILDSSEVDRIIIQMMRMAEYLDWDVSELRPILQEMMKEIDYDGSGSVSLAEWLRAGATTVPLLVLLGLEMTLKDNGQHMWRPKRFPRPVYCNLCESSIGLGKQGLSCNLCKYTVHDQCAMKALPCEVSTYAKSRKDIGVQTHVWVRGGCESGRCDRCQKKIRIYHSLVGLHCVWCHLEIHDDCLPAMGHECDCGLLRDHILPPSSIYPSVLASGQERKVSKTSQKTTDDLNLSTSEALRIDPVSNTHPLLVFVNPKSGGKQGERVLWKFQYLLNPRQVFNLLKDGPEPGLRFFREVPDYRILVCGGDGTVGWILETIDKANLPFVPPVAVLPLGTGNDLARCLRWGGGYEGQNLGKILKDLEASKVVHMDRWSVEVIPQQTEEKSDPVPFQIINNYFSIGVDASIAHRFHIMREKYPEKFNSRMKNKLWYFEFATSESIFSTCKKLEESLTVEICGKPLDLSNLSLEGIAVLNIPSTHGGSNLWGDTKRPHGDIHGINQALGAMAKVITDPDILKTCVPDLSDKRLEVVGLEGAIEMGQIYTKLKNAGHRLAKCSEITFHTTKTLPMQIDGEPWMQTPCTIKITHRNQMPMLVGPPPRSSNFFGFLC
In data set [5] the target is T1, Diacylglycerol kinase alpha. Nature of the data set: Inhibition of DGKalpha expressed in 293T cell homogenates at 100 uM using DAG as substrate measured after 5 mins in presence of [gamma-32P]ATP by TLC analysis relative to control.
Data set [6] concerns Serotonin (5-HT) receptor. Description: Antagonist activity at serotonin receptor in human PBMC assessed as inhibition of PMA-stimulated superoxide anion generation at 10 uM preincubated for 1 hr followed by PMA-stimulation and measured after 30 mins by spectrophotometric method. As to conditions: 0.5 h.
A further data set concerns Jurkat. Description: Cytotoxicity against human Jurkat cells assessed as reduction in cell viability at 1 uM after 24 hrs by trypan blue exclusion assay. The data set is classed as cell-based. The method in brief:
(§1)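 SAP-shRNA or control-shRNA Jurkat cells, 0.5 × 10^5 cells/well in triplicate, in wells left uncoated or precoated for 24 h at 4 °C with anti-CD3 OKT3 (50 μg/ml) or PHA-P (50 μg/ml). Inhibitor at 1 μM or DMSO control for 24 h. Live cells counted by trypan blue exclusion; % cell loss versus untreated controls. At least three experiments.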

For data set [7], the target named is T1, Diacylglycerol kinase alpha. Nature of the data set: Inhibition of DGKalpha in OKT3-induced human Jurkat cells harboring SAP ShRNA assessed as restoration of restimulation-induced cell death at 1 uM measured after 24 hrs by trypan blue exclusion method. The data set is classed as cell-based. In a few lines: as §1
For data set [8] the target is unchanged. Nature of the data set: Inhibition of DGKalpha in PHA-induced human Jurkat cells harboring SAP ShRNA assessed as restoration of restimulation-induced cell death at 1 uM measured after 24 hrs by trypan blue exclusion method. The format is cell-based. In a few lines:
as §1

For data set [9], the target named is T-cell receptor (Homo sapiens) (UniProt P04437+P01848+P04435+P03979). Description: Effect on TCR signaling in OKT3-induced human T-cells harboring SiRNA assessed as restoration of restimulation-induced cell death at 1 to 10 uM preincubated for 30 mins followed by OKT3 stimulation and measured 24 hrs post dose by propidium iodide staining based flow cytometry. The method in brief:
(§2)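 PBL from healthy donors, activated with anti-CD3/CD28 and then kept in IL-2. siRNA (SAP or control, 200 pmol) delivered by nucleofection, then 4 days in IL-2. 10^5 cells/well in triplicate; inhibitor (1, 5, 10 μM) added 30 min before OKT3 restimulation (1–500 ng/ml) for 24 h. PI staining, fixed 30 s flow acquisition; % cell loss.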

For a further data set, the system named is T-cell. Description: Cytotoxicity against human T cells assessed as cell death at 1 to 10 uM measured after 24 hrs propidium iodide staining based flow cytometry. In a few lines: as §2
For orientation: In flow cytometry, cells or beads pass a laser one at a time.

In data set [10] the target is T1, Diacylglycerol kinase alpha. Nature of the data set: Inhibition of DGKalpha in OKT3-induced human T cells harboring SAP SiRNA assessed as restoration of restimulation-induced cell death at 1 to 10 uM preincubated for 30 mins followed by OKT3 stimulation and measured 24 hrs post dose by propidium iodide staining based flow cytometry. In a few lines:
as §2

Data set [11] has the same target. Nature of the data set: Inhibition of DGKalpha in OKT3-induced human T cells harboring SAP siRNA assessed as restoration of TCR-induced NR4A1 upregulation at 10 uM after 4 hrs by RT-PCR analysis. The format is cell-based. In a few lines:
(§3)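 Activated PBL transfected with SAP or control siRNA, 4 days in culture. Restimulated with OKT3 (10 μg/ml), with or without inhibitor at 10 μM. After 4 h, NR4A1 and NR4A3 measured by TaqMan qPCR normalised to GUSB. At least four independent experiments.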

Data set [12] concerns the target T2, 5-hydroxytryptamine receptor 2C (Homo sapiens, UniProt P28335).
T2 sequence (P28335 whole entry): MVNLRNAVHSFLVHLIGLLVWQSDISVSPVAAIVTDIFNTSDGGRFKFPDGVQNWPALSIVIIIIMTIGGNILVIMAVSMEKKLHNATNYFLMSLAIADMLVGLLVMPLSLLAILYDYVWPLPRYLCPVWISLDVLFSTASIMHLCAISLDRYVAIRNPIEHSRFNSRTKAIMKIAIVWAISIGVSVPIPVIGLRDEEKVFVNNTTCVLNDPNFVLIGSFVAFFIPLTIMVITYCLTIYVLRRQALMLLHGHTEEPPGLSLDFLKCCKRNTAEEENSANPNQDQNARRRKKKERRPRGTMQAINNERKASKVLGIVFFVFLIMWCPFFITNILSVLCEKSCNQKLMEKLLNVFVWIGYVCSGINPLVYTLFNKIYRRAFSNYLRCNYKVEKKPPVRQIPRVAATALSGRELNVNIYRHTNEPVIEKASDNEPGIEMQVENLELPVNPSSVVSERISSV
Nature of the data set: Binding affinity to 5HT2C receptor (unknown origin).

Data set [13] addresses T1, Diacylglycerol kinase alpha. Description: Inhibition of DGKalpha in OKT3-induced human T cells harboring SAP SiRNA assessed as restoration of restimulation-induced cell death at >=5 uM preincubated for 30 mins followed by OKT3 stimulation and measured 24 hrs post dose by propidium iodide staining based flow cytometry. In a few lines:
as §2

A short description of data set [14]: Solubility of the compound in DMSO. The format is physicochemical.
Data set [15] deals with T1, Diacylglycerol kinase alpha. Nature of the data set: Inhibition of DGKalpha in human erythrocytes using OAG as substrate preincubated for 1 min followed by OAG addition and measured after 8 mins in presence of [gamma-32P]ATP. The data set is classed as cell-based.
For data set [16], the target named is Diacylglycerol kinase alpha (Rattus norvegicus, UniProt P51556). Description: Inhibition of rat FLAG-tagged DGKalpha expressed in HEK293T cells using DAG as substrate measured after 15 mins in presence of [gamma-32P]ATP by scintillation counting method.
Chain of Diacylglycerol kinase alpha (Rattus norvegicus, UniProt P51556) (P51556 whole entry): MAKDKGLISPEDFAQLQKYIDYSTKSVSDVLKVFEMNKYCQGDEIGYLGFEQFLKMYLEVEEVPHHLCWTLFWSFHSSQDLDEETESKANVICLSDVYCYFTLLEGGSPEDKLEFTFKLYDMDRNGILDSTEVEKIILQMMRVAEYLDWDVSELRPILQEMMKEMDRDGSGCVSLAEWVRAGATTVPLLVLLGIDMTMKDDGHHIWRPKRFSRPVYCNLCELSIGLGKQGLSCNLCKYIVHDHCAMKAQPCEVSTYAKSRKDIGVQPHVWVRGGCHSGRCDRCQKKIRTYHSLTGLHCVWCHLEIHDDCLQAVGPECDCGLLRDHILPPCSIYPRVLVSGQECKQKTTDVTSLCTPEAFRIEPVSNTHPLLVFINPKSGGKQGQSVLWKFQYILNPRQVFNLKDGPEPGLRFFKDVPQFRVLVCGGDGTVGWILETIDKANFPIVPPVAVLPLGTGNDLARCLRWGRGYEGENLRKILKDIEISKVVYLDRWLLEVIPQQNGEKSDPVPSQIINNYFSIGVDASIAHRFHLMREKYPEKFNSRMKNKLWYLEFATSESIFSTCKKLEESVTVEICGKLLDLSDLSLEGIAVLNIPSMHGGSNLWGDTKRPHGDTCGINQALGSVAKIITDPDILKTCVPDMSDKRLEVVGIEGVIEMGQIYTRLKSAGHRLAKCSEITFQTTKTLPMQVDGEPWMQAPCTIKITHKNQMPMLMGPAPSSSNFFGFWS
The target of data set [17] is T1, Diacylglycerol kinase alpha. Description: Inhibition of DGKalpha in OKT3-induced human T cells harboring SAP siRNA assessed as restoration of TCR-induced NR4A3 upregulation at 10 uM after 4 hrs by RT-PCR analysis. The data set is classed as cell-based. The method in brief: as §3

Calls of active or inactive are those of the source. No cut-off for these calls is given here.

Chain of Diacylglycerol kinase zeta (Homo sapiens) (Q13574 whole entry): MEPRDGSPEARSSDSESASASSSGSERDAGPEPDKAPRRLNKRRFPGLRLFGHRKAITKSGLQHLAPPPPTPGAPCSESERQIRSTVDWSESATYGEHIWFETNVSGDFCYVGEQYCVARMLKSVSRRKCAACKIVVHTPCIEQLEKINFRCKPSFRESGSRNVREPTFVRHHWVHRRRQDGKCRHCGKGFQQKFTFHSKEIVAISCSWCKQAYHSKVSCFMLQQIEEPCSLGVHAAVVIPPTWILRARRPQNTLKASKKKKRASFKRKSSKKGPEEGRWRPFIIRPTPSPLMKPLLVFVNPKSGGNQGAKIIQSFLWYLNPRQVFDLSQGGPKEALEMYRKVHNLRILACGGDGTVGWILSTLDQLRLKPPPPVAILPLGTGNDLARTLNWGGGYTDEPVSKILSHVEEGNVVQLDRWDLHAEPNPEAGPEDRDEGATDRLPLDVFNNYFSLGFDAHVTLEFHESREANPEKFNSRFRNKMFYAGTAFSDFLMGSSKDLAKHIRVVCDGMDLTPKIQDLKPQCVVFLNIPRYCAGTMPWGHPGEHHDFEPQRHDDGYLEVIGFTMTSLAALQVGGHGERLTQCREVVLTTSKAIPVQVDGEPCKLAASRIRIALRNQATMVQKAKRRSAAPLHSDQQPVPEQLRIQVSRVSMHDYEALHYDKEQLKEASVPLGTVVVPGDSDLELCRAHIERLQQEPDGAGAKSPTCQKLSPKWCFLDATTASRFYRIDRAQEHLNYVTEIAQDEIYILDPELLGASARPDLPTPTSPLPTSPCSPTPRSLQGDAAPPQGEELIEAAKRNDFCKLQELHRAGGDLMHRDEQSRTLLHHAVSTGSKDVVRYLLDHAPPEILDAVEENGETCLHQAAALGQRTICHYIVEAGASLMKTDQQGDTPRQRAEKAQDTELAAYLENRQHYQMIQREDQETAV

As for `O=c1c2ccccc2[nH]c(=S)n1CCN1CCC(=C(c2ccc(F)cc2)c2ccc(F)cc2)CC1` [DIACYLGLYCEROL KINASE INHIBITOR II], the Activity in data set [1] was 28%. Also, the IC50 in data set [2] is 10.6 µM; in [4], 18 µM. Moreover, the inhibition result in [3] was “inactive”. Besides, the inhibition in data set [5] was found to be 81%.

For the compound `Cc1nc2sccn2c(=O)c1CCN1CCC(=C(c2ccc(F)cc2)c2ccc(F)cc2)CC1` [RITANSERIN], the Activity in data set [1] was 17%; with Jurkat, “Non-Toxic”; in the data set on T-cell, “Non-Toxic”. For the same compound, the IC50 in [2] is 16.7 µM. For the same compound, the “inhibition (INH)” value in data set [6] was “Active”. In addition, the inhibition result in [7], in data set [8], in data set [10] and in data set [11] was “Active” each time. For the same compound, the outcome in [9] was inactive. Affinity in data set [12] was put at a Ki of 0.00071 µM.

For `O=C1/C(=C\C=C\c2ccco2)SC(=S)N1NS(=O)(=O)c1ccccc1`, the “inhibition (INH)” value in data set [6] is “Not Active”. Moreover, the Activity result in the data set with Jurkat is recorded as “Toxic”. The inhibition result in [7], in data set [8] and in [13] was “Active” in each case. The outcome in [9] was Active. Further, the IC50 in data set [4] came out at 0.6 µM.

In the case of `COc1ccccc1N1CCN(CCCNc2cc(=O)n(C)c(=O)n2C)CC1`, in data set [1], the Activity was 75%.

As for `O=C1C(=O)N(C2CCCC2)C(=O)N1CN1CCC(Cc2ccccc2)CC1`, the Activity in data set [1] was 50%.

Regarding `O=c1c2ccccc2[nH]c(=S)n1CCCN1CCN(c2cccc(Cl)c2)CC1`, the Activity in data set [1] is 39%.

Turning to `O=C(CN1CCC(n2nnc3ccccc32)CC1)N(C1CCCCC1)C1CCCCC1`, the solubility result in data set [14] was “Insoluble”.

As to `CC[C@H](C)[C@@H](OC(C)=O)[C@@H](C)C1=CC(=O)C2=C(O[C@]3(C)CC[C@H]4O[C@@H](C(C)(C)O)CC[C@]4(C)[C@H]3[C@@H]2O)C1=O` [COCHLIOQUINONE A], in data set [15], the inhibitory constant (Ki) worked out at 2.26 µM.

In the case of `Cc1nc2sccn2c(=O)c1CCN1CCC(=C(c2ccccc2)c2ccc(F)cc2)CC1`, the Activity in data set [1] turned out to be 27%. Further, the 50% inhibitory concentration (IC50) was 19.7 to 19.8 µM in data set [2], 25 µM in data set [4], 3.8 µM in data set [15] and 20 µM in data set [16]. Besides, the inhibition result in [3] is “inactive”. Besides, the inhibition in data set [5] was 68%.

As to `O=C(CN1CCN(Cc2ccccc2)CC1)c1c[nH]c2ccccc12`, the Activity in data set [1] worked out at 72%.

On to `O=C(NCC(=O)N1CCN(C(c2ccccc2)c2ccccc2)CC1)c1ccco1`, for which the Activity in data set [1] was determined as 68%.

`O=C(Cn1cnc2sccc2c1=O)N1CCN(C(c2ccccc2)c2ccccc2)CC1`: the Activity in data set [1] was found to be 75%.

As to `O=C1CC2(CCCC2)C(=O)N1CN1CCN(C(c2ccccc2)c2ccccc2)CC1`, the Activity in [1] came to 68%.

Regarding `O=C(CCCN1CCC(O)(c2ccc(Cl)cc2)CC1)c1ccc(F)cc1`, the Activity in [1] was determined as 62%.

`COc1ccccc1OCCCN1CCN(C(=O)c2ccc(=O)[nH]n2)CC1`: in data set [1], the Activity came out at 67%.

In the case of `O=c1c2ccccc2[nH]c(=S)n1CCN1CCN(Cc2ccccc2)CC1`, the Activity in data set [1] was determined as 49%.

Take `Cc1ccc2c(C(=O)CN3CCN(C(=O)c4ccco4)CC3)c(C)[nH]c2c1`: the Activity was 4% in data set [1], “Non-Toxic” in the data set on Jurkat and “Non-Toxic” with T-cell. In addition, the IC50 in [2] lay in the range of 4.28 to 4.3 µM. In addition, the inhibition entry in data set [3] was “inactive”. Moreover, the “inhibition (INH)” value in [6] is “Not Active”. The inhibition result in data set [7], in data set [8], in data set [10], in data set [11] and in data set [17] was “Active” each time. In addition, in data set [9], the result was inactive. Besides, the inhibition in data set [5] came out at 93%.

In the case of `COc1ccccc1CCN1CCC(CN(C)C(=O)C2=CCCCC2)CC1`, the Activity in data set [1] was 57%.

Consider `C/C=C(\C)[C@@H](OC(C)=O)[C@@H](C)C1=CC(=O)C2=C(O[C@]3(C)CC[C@H]4O[C@@H](C(C)(C)O)CC[C@]4(C)[C@H]3[C@@H]2O)C1=O` [STEMPHONE], for which, in data set [15], the inhibition constant Ki was 3.32 µM.

Regarding `Cc1nc2n(c(=O)c1CCN1CCC(c3noc4cc(F)ccc34)CC1)CCCC2` [RISPERIDONE], the solubility result in [14] is on record as “Insoluble”.

`O=C(c1ccc(F)cc1)C1CCN(CCn2c(=O)[nH]c3ccccc3c2=O)CC1` [KETANSERIN]: in [6], the “inhibition (INH)” value is “Active”. Also, the Activity entry in the data set with Jurkat and in the data set on T-cell was “Non-Toxic” each time. Moreover, the inhibition result in data set [7] and in data set [8] was “Active” each time. In addition, the result in data set [9] was inactive. The inhibition result in [10] was “inactive”.

With `CCCCCCCC(=O)OCCOC(=O)CCCCCCC` [ETHYLENE GLYCOL DIOCTANOATE], the Ki in data set [15] was 58 µM.

For the compound `O=C(Cc1cn2ccsc2n1)N1CCN(C(c2ccccc2)c2ccccc2)CC1`, in data set [1], the Activity is 64%.

The values above are taken from ChEMBL document CHEMBL4411310, “Identification of a novel DGKα inhibitor for XLP-1 therapy by virtual screening” (Eur J Med Chem, 2019).
